This is one part of a sample in which hits are shown more often than they occur.
HUVEC prolif 384 = human endothelial cell proliferation inhibition; HUVEC proliferation, CellTiter-Glo luminescence, 72 h; stronger effect = lower value; viability, % at 10 µM (by protocol); 86,000 tested, 1.1% active; AID 648;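 active = viability at or below 30%; inactive = viability above 30%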;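 note: 100% = median luminescence of DMSO-only cell control wells on each plate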
HCT116 bCat-KO = beta-catenin-lacking colon tumor cell growth suppression; HCT116 beta-catenin knockout viability, CellTiter-Glo, 60 h; stronger effect = lower value; viability, % at 10 µM; 140,000 tested, 1.5% active; AID 818;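 active = viability at or under a set limit, the compound median less 4 SD, cut at about 6% in these data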;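 note: 0% = Hyamine 1622 control at 20 µM and 100% = untreated cell control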
Fibroblast inh = blocks proliferation of human lung fibroblasts; LL 47 human lung fibroblast viability, ATP luminescence; stronger effect = lower value; viability, % at 10 µM; 85,000 tested, 1.1% active;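 active = viability at or below 50% in the single dose screen; inactive = viability above 50%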;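 note: compound exposure lasted 72 h before the ATP readout; 100% = median luminescence of untreated cell-only wells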
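material = human LL 47 lung fibroblast cells | dosing = compounds added from tenfold dosing solution, 0.1% DMSO final | timing = overnight cell rest, 72 h compound treatment at 37 °C | measured by = CellTiter-Glo luminescence measuring cellular ATP | evaluation = % viability versus median cells-only luminescence | control set = cell-only wells, no compound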
H69AR inhibit = blocks growth of human H69AR lung tumor cells; H69AR lung tumor viability, ATP luminescence, 72 h; stronger effect = lower value; viability, % at 10 µM; 85,000 tested, 6% active; AID 598;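 active = viability at or below 40%; inactive = viability above 40%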;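 note: multidrug resistant small cell line overexpressing MRP-1 efflux transporter; 100% = mean luminescence of untreated control wells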
PTEN del growth = PTEN-deleted cell growth suppression; HCT116 PTEN-null viability, CellTiter-Glo, 60 h; stronger effect = lower value; viability, % at 10 µM; 140,000 tested, 1.2% active; AID 827;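 active = viability at or below a set limit, 4 SD under the median of all tested compounds, cut at about 3.7% in these data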;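 note: PTEN knockout HCT116 line with beta catenin targeted HCT116 as companion control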
* hit, by the source's call; . = not tested or not shown.

SMILES	HUVEC prolif 384	HCT116 bCat-KO	Fibroblast inh	H69AR inhibit	PTEN del growth
O=C(NNc1nc2cc3c(cc2s1)OCO3)c1cccc(F)c1	.	0.6*	.	.	0.2*
N#CC(=C1CCCC1)c1nc(-c2ccccc2O)cs1	80.3	67.0	88.0	28.9*	61.9
CN=C1CC(SC)=C1c1ccc(C)cc1	61.2	90.7	33.3*	38.5*	114.0
CS(=O)(=O)N1N=C(c2ccco2)CC1c1ccc(Cl)cc1 (centres undefined)	.	102.0	.	.	93.1
COC(=O)c1cc(NS(=O)(=O)c2ccc(N3CCOCC3)c(N)c2)cc(C(=O)OC)c1	.	98.5	.	.	91.0
N#Cc1cn(CC(=O)NCCc2c[nH]c3ccccc23)c2ccccc12	81.8	83.5	87.5	72.5	63.8
Cc1ccc(Cl)cc1NC1=NC(=S)N(C(C)C)C12CCCCC2	97.0	79.1	85.2	85.4	81.7
N#Cc1cc([N+](=O)[O-])cnc1NCC(O)CO (centres undefined)	.	98.3	.	.	105.4
Cc1cccc(N2CCN(C(=O)NCc3ccc(Cl)cc3)CC2)c1	65.7	36.2	101.8	92.9	37.3
COc1cc(NC(=O)Cn2nnc(-c3ccccc3N)n2)cc(OC)c1	95.1	96.6	96.6	29.5*	90.9
Cc1cn([C@H]2C[C@H](N=[N+]=[N-])[C@@H](CO)O2)c(=O)[nH]c1=O	109.9	83.0	99.6	91.4	87.0
CCN1C/C(=C/c2cccc([N+](=O)[O-])c2)C(=O)/C(=C/c2cccc([N+](=O)[O-])c2)C1	.	1.7*	.	.	1.6*
Nc1c(C(=O)Nc2ccc(S(=O)(=O)N3CCCC3)cc2)sc2nc3cc4c(cc3cc12)CCC4	.	5.8*	.	.	1.5*
COC(=O)c1[nH]c2c(c1C)C(=O)CC(c1cccs1)C2 (centres undefined)	46.3	10.1	46.8*	34.0*	14.1
CC12CN3CC(C)(CN(C1)C31C(=O)N(Cc3ccccc3)c3ccccc31)C2=O (centres undefined)	88.4	.	91.8	85.6	.
CC(/C=C/C(=O)c1ccc(C)cc1)=C\c1ccccc1	.	75.0	.	.	75.6
Cc1ccc(NC2=C(Cl)C(=O)OC2OC(=O)c2ccco2)c(C)c1 (centres undefined)	80.7	53.1	94.5	51.0	56.6
CCOC(=O)c1[nH]c(C)c(C(=O)NCc2ccc(C)cc2)c1C	58.5	91.4	96.6	90.8	67.8
CCOC(=O)Cc1csc(NC(=O)c2ccc3c(c2)OCO3)n1	103.9	93.1	104.5	87.6	99.2
Cc1cccc(-c2nnc(SCC(=O)Nc3nc4c(s3)CCCC4)n2C)c1	80.7	77.4	97.0	69.6	86.6
Cc1cc(N/N=C/c2ccc(O)cc2O)nc(-c2ccccc2O)n1	.	5.9*	.	.	2.7*
c1ccc(CCc2ccccc2-c2nc(-c3ccccn3)no2)cc1	105.6	83.0	92.8	33.9*	82.9
N=c1c2c(-c3ccccc3)c(-c3ccccc3)oc2ncn1CCN1CCOCC1	53.6	26.1	84.1	41.8	24.5
CCOC(=O)C(C)(C)N(Cc1cccc(C)c1)S(=O)(=O)c1ccc(Cl)c([N+](=O)[O-])c1	.	1.7*	.	.	3.3*
CCN(Cc1ccccc1)c1ccc(/C=N/NS(=O)(=O)c2cccc([N+](=O)[O-])c2)cc1	.	83.7	.	.	98.8
SMILES	HUVEC prolif 384	HCT116 bCat-KO	Fibroblast inh	H69AR inhibit	PTEN del growth
Cc1cc2c3c(c1)C(C)(c1ccccc1)CC(C)(C)N3C(=O)C21C(C#N)=C(N)OC2=C1C(=O)CC(C)(C)C2 (centres undefined)	69.3	35.4	78.9	18.8*	20.8
CCOC(=O)N1CCN(S(=O)(=O)c2ccc(F)c(C(=O)Nc3cccc(Cl)c3C)c2)CC1	.	52.0	.	.	47.1
S=C(Nc1ccccc1)c1ccccn1	93.0	30.9	96.0	1.2*	9.6
O=c1c2cccnc2[nH]c(=S)n1CCC1=CCCCC1	73.9	57.4	76.7	38.0*	69.4
Cc1occc1C(=O)NNC(=O)C(c1ccccc1)c1ccccc1	.	107.3	.	.	89.1
O=C(O)c1cccc(Nc2nc(N3CCOCC3)nc(N3CCOCC3)n2)c1	94.0	104.7	106.9	89.1	107.4
Nc1nc(Nc2cccc3ccccc23)nc(C2CCCC2=O)n1 (centres undefined)	14.8*	77.0	91.3	0.8*	60.5
CC1(C)CC(=O)CC(C2(O)C(=O)N(Cc3ccccc3)c3ccccc32)O1 (centres undefined)	94.5	11.1	102.6	28.5*	9.9
Cc1ccc(-n2nnnc2C(Cl)c2nnnn2-c2ccc(C)cc2)cc1	.	1.6*	.	.	1.1*
CC(C)N1CC(C(=O)O)CC1=O (centres undefined)	93.0	96.4	94.1	95.5	102.1

Compound activity (PubChem BioAssay)
